Results as given in ChEMBL document CHEMBL1154500, “Mechanism-based inhibitors of MenE, an acyl-CoA synthetase involved in bacterial menaquinone biosynthesis” (Bioorg Med Chem Lett, 2008).
Activity calls are given as the source filed them. The rule behind the calls is not given here.

Columns and labels:
[1] = Inhibition of Escherichia coli Histidine6-tagged 5 uM MenE expressed in Escherichia coli BL21 cells coexpressing Mycobacterium tuberculosis Histidine6-tagged 100 nM MenB assessed as formation of DHNA-CoA by coupled assay
Procedure, shortened: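 Counter-assay in the coupled format using separately purified His6-tagged E. coli MenE and M. tuberculosis MenB. MenB was limiting (100 nM) and MenE in excess (5 μM), to test for direct MenB inhibition. The read-out was DHNA-CoA formation.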

[2] = tested on: Mycolicibacterium smegmatis; test: Growth inhibition of Mycobacterium smegmatis upto 300 uM; format: functional, organism-based
[3] = Inhibition of Escherichia coli Histidine6-tagged 20 nM MenE expressed in Escherichia coli BL21 cells coexpressing Mycobacterium tuberculosis Histidine6-tagged 7.2 uM MenB assessed as formation of DHNA-CoA by coupled assay
Procedure, shortened: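 Coupled MenE–MenB assay. E. coli MenE and M. tuberculosis MenB each carried an N-terminal His6 tag, were expressed separately in E. coli BL21, and were affinity-purified. Reactions contained MenB (7.2 μM), ATP, CoA and OSB (each 240 μM), and inhibitor (0–200 μM), and were started by adding MenE (20 nM final). DHNA-CoA formation was followed at 392 nm to derive IC50.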

Row | Compound | inhibition [1] | inhibition [2] | IC50 [3]
1 | COC(=O)c1ccccc1C(=O)CCC(=O)NS(=O)(=O)OC[C@H]1O[C@@H](n2cnc3c(N)ncnc32)[C@H](O)[C@@H]1O | inactive | inactive | 38 µM
2 | C=C(CCC(=O)NS(=O)(=O)NC[C@H]1O[C@@H](n2cnc3c(N)ncnc32)[C@H](O)[C@@H]1O)c1ccccc1C(=O)OC | inactive | inactive | > 200 µM
3 | COC(=O)c1ccccc1C(=O)CC/C=C/S(=O)(=O)NC[C@H]1O[C@@H](n2cnc3c(N)ncnc32)[C@H](O)[C@@H]1O | inactive | inactive | 5.7 µM
4 | C=C(CCC(=O)NS(=O)(=O)OC[C@H]1O[C@@H](n2cnc3c(N)ncnc32)[C@H](O)[C@@H]1O)c1ccccc1C(=O)OC | inactive | inactive | > 200 µM
5 | COC(=O)c1ccccc1C(=O)CCC(=O)NS(=O)(=O)NC[C@H]1O[C@@H](n2cnc3c(N)ncnc32)[C@H](O)[C@@H]1O | inactive | inactive | 34.1 µM
6 | C=C(CC/C=C/S(=O)(=O)NC[C@H]1O[C@@H](n2cnc3c(N)ncnc32)[C@H](O)[C@@H]1O)c1ccccc1C(=O)OC | inactive | inactive | > 200 µM
